Data as given in publication PMC12282580 (RSC Advances, 2025).

Columns and labels:
[1] = test system: SW620 cells (colon cancer); experiment: Cytotoxicity assay; format: cell-based; conditions: Homo sapiens, SW-620, 48 h, read-out: Cytotoxicity (IC50) SW620
[2] = test system: SW620 human colon cancer cells; experiment: Cell cycle analysis; format: cell-based; conditions: 5 μM, 24-hour treatment, effect less pronounced for 7d and 11d compared to SAHA
Summary of the method: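 Controls were untreated cells and vehicle-treated cells (DMSO 0.05%). Data shown as histograms plus bar graphs.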

[3] = test system: MDA-MB-231 cells (breast cancer); experiment: Cytotoxicity assay; format: cell-based, human; conditions: read-out: Cytotoxicity (IC50) MDA-MB-231; MDA-MB-231 breast cancer; 48h; MTT
SW620 cells = experiment: Morphological changes; format: cell-based, human; conditions: 5 μM, 24-hour treatment
Summary of the method: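 SW620 cells exposed to test compound at 5 μM for 24 h, then photographed on an imaging system through 20× or 40× objectives to record morphology.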

[4] = test system: SW620 human colon cancer cells; experiment: Apoptosis assay; format: cell-based; conditions: 5 μM, 24-hour treatment, early apoptosis levels exceeding those observed with SAHA
Summary of the method: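 Annexin V-FITC/PI dual staining, with untreated and vehicle (DMSO 0.05%) controls. Data presented as histograms with accompanying bar graphs.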

SMILES	IC50 [1] [µM]	further results
Cc1ccc2ncn(Cc3cn(Cc4ccc(/C=C/C(=O)NO)cc4)nn3)c(=O)c2c1 [Compound 11b, (E)-N-Hydroxy-3-(4-((4-((6-methyl-4-oxoquinazolin-3(4H)-yl)methyl)-1H-1,2,3-triazol-1-yl)methyl)phenyl)acrylamide]	9.82 ± 2.46	–
O=C(CCCCCCC(=O)Nc1ccccc1)NO [SAHA, suberoylanilide hydroxamic acid, reference compound]	–	Cell cycle effect [2]: induced G2/M phase cell cycle arrest
O=C(/C=C/c1ccc(Cn2cc(Cn3cnc4ccc(Br)cc4c3=O)nn2)cc1)NO [Compound 11g, (E)-3-(4-((4-((6-Bromo-4-oxoquinazolin-3(4H)-yl)methyl)-1H-1,2,3-triazol-1-yl)methyl)phenyl)-N-hydroxyacrylamide]	9.16 ± 0.08	IC50 [3]: 9.07 ± 0.42 µM
COc1cccc2c1C(=O)c1c(O)c3c(c(O)c1C2=O)C[C@@](O)(C(=O)CO)C[C@@H]3O[C@H]1C[C@H](N)[C@H](O)[C@H](C)O1 [ADR, adriamycin, reference compound]	0.56 ± 0.1	–
Cc1ccc2c(=O)n(Cc3cn(Cc4ccc(/C=C/C(=O)NO)cc4)nn3)cnc2c1 [Compound 11c, (E)-N-Hydroxy-3-(4-((4-((7-methyl-4-oxoquinazolin-3(4H)-yl)methyl)-1H-1,2,3-triazol-1-yl)methyl)phenyl)acrylamide]	11.7 ± 4.39	–
O=C(/C=C/c1ccc(Cn2cc(Cn3cnc4ccccc4c3=O)nn2)cc1)NO [Compound 11a, (E)-N-Hydroxy-3-(4-((4-((4-oxoquinazolin-3(4H)-yl)methyl)-1H-1,2,3-triazol-1-yl)methyl)phenyl)acrylamide]	5.07 ± 2.92	–
O=C(/C=C/c1ccc(Cn2cc(Cn3cnc4ccc(F)cc4c3=O)nn2)cc1)NO [Compound 11e, (E)-3-(4-((4-((6-Fluoro-4-oxoquinazolin-3(4H)-yl)methyl)-1H-1,2,3-triazol-1-yl)methyl)phenyl)-N-hydroxyacrylamide]	4.57 ± 3.54	–
O=C(/C=C/c1ccc(Cn2cc(Cn3cnc4cc(F)ccc4c3=O)nn2)cc1)NO [Compound 11f, (E)-3-(4-((4-((7-Fluoro-4-oxoquinazolin-3(4H)-yl)methyl)-1H-1,2,3-triazol-1-yl)methyl)phenyl)-N-hydroxyacrylamide]	5.34 ± 0.76	–
O=C(NO)c1ccc(Cn2cc(Cn3cnc4ccc(Br)cc4c3=O)nn2)cc1 [Compound 7g, 4-((4-((6-Bromo-4-oxoquinazolin-3(4H)-yl)methyl)-1H-1,2,3-triazol-1-yl)methyl)-N-hydroxybenzamide]	20.8 ± 5.32	–
O=C(/C=C/c1ccc(Cn2cc(Cn3cnc4ccc(I)cc4c3=O)nn2)cc1)NO [Compound 11i, (E)-N-Hydroxy-3-(4-((4-((6-iodo-4-oxoquinazolin-3(4H)-yl)methyl)-1H-1,2,3-triazol-1-yl)methyl)phenyl)acrylamide]	28.5 ± 8.19	–
O=C(NO)c1ccc(Cn2cc(Cn3cnc4cc(F)ccc4c3=O)nn2)cc1 [Compound 7f, 4-((4-((7-Fluoro-4-oxoquinazolin-3(4H)-yl)methyl)-1H-1,2,3-triazol-1-yl)methyl)-N-hydroxybenzamide]	8.23 ± 2.04	–
Cc1ccc2c(=O)n(Cc3cn(Cc4ccc(C(=O)NO)cc4)nn3)cnc2c1 [Compound 7c, N-Hydroxy-4-((4-((7-methyl-4-oxoquinazolin-3(4H)-yl)methyl)-1H-1,2,3-triazol-1-yl)methyl)benzamide]	7.34 ± 0.94	–
O=C(NO)c1ccc(Cn2cc(Cn3cnc4ccc(I)cc4c3=O)nn2)cc1 [Compound 7i, N-Hydroxy-4-((4-((6-iodo-4-oxoquinazolin-3(4H)-yl)methyl)-1H-1,2,3-triazol-1-yl)methyl)benzamide]	5.52 ± 1.04	–
O=C(NO)c1ccc(Cn2cc(Cn3cnc4ccc(Cl)cc4c3=O)nn2)cc1 [Compound 7d, 4-((4-((6-Chloro-4-oxoquinazolin-3(4H)-yl)methyl)-1H-1,2,3-triazol-1-yl)methyl)-N-hydroxybenzamide]	3.64 ± 0.31	Morphological changes (SW620 cells): induced characteristic apoptotic morphological alterations; Cell cycle effect [2]: induced G2/M phase cell cycle arrest; Pro-apoptotic effect [4]: significantly induced early and late apoptosis
O=C(NO)c1ccc(Cn2cc(Cn3cnc4cc(Br)ccc4c3=O)nn2)cc1 [Compound 7h, 4-((4-((7-Bromo-4-oxoquinazolin-3(4H)-yl)methyl)-1H-1,2,3-triazol-1-yl)methyl)-N-hydroxybenzamide]	3.77 ± 1.87	–
O=C(/C=C/c1ccc(Cn2cc(Cn3cnc4cc(Br)ccc4c3=O)nn2)cc1)NO [Compound 11h, (E)-3-(4-((4-((7-Bromo-4-oxoquinazolin-3(4H)-yl)methyl)-1H-1,2,3-triazol-1-yl)methyl)phenyl)-N-hydroxyacrylamide]	5.73 ± 0.76	IC50 [3]: 5.55 ± 0.18 µM
O=C(NO)c1ccc(Cn2cc(Cn3cnc4ccccc4c3=O)nn2)cc1 [Compound 7a, N-Hydroxy-4-((4-((4-oxoquinazolin-3(4H)-yl)methyl)-1H-1,2,3-triazol-1-yl)methyl)benzamide]	9.21 ± 0.72	–
O=C(NO)c1ccc(Cn2cc(Cn3cnc4ccc(F)cc4c3=O)nn2)cc1 [Compound 7e, 4-((4-((6-Fluoro-4-oxoquinazolin-3(4H)-yl)methyl)-1H-1,2,3-triazol-1-yl)methyl)-N-hydroxybenzamide]	5.87 ± 1.55	–
O=C(/C=C/c1ccc(Cn2cc(Cn3cnc4ccc(Cl)cc4c3=O)nn2)cc1)NO [Compound 11d, (E)-3-(4-((4-((6-Chloro-4-oxoquinazolin-3(4H)-yl)methyl)-1H-1,2,3-triazol-1-yl)methyl)phenyl)-N-hydroxyacrylamide]	3.15 ± 0.33	Morphological changes (SW620 cells): induced characteristic apoptotic morphological alterations; Cell cycle effect [2]: induced G2/M phase cell cycle arrest; Pro-apoptotic effect [4]: significantly induced early and late apoptosis
Cc1ccc2ncn(Cc3cn(Cc4ccc(C(=O)NO)cc4)nn3)c(=O)c2c1 [Compound 7b, N-Hydroxy-4-((4-((6-methyl-4-oxoquinazolin-3(4H)-yl)methyl)-1H-1,2,3-triazol-1-yl)methyl)benzamide]	43.1 ± 4.55	–
